Source: PubChem (several laboratories)
FID counter: displaces DNA intercalator in HCV helicase counter-screen. AID 1845. inhibition, % at 7.9 µM. DNA fluorescent intercalator displacement, fluorescence. hit rate 0.17% among 290,000; in the data active = inhibition above about 37%;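 note: 0% = vehicle and 100% = reference compound; higher means more ethidium bromide displaced from hairpin DNA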
ZTA DNA inh: counter-screen for EBNA-1 inhibitors: inhibitors of Epstein-Barr virus ZTA; P03206; ZTA-DNA binding, fluorescence polarization; inhibition, % at 11 µM; hit rate 0.15% among 320,000; AID 2234; in the data active = inhibition above about 33%
Target sequence (P03206 whole entry, looked up): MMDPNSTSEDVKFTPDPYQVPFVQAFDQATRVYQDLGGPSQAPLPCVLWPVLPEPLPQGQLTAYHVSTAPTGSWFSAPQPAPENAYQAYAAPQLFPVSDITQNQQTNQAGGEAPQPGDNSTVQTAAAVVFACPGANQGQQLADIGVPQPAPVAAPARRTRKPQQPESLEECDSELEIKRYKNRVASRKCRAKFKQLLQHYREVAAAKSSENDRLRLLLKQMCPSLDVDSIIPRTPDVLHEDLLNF
FGF22 binding-1: binders of recombinant human FGF22 by thermal shift; activity (Tm shift, normalised), % at 9.99 µM; hit rate 1.5% among 340,000; Q9HCT0; SYPRO orange fluorescence; percent of sucrose octasulfate shift, DMSO zero;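 active = mean Tm shift, scaled 0 neutral to 100 positive control, at about 1.3% or above, every replicate too, limit read from the data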
Target sequence (Q9HCT0 whole entry, looked up): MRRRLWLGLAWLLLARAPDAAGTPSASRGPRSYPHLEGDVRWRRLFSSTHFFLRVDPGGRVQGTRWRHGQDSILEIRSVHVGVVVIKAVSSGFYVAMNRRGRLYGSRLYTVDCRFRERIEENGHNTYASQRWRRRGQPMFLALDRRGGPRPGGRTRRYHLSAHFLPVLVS
HCV NS3 hel inh: HCV NS3 helicase inhibition. NS3 helicase DNA unwinding, Cy5 molecular beacon fluorescence. inhibition, % at 10.9 µM. hit rate 0.56% among 290,000;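 active = inhibition above the mean of all tested compounds plus 3 SD, set per campaign, cut at about 35% in these data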;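 note: 0% = DMSO wells and 100% = thioflavine S control wells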
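Compound dosing – single dose, 10.9 µM nominal final, DMSO 0.8% final · System – NS3 helicase fragment of HCV · Buffer or medium – MOPS pH 6.5, MgCl2, DTT, Tween20, BSA · Signal – Cy5 beacon fluorescence read at start and 1 h · Also added – annealed dual-labelled DNA beacon duplex, ATP-started · Schedule – 1 h at 25 °C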
NR3A LBD binder: modulates the human NR3A ligand-binding domain; Tm shift relative to glycine control, % at 25 µM; NR3A LBD differential scanning fluorimetry, Tm shift; 0% = protein alone, 100% = glycine-bound protein; hit rate 2.5% among 340,000; AID 1259313;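 active = melting temperature shift of at least 10% of the positive control shift, at one fixed dose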
EBNA-1 inh: blocks EBNA-1 binding to DNA. inhibition, % at 14.8 µM. hit rate 0.34% among 300,000. EBNA-1 DNA binding, fluorescence polarization; in the data active = inhibition above about 28%
FGF22 binding-2: FGF22 (human) binding in thermal shift; shares compounds with FGF22 binding-1; recombinant FGF22 thermal shift, SYPRO orange fluorescence; thermal shift activity, °C (ΔTm) at 38 µM; hit rate 2% among 1,000; AID 720646;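 active = fitted rise in melting shift crosses a set limit at or below the top valid dose tested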
FGF22 TSA: binders of human FGF22 by thermal shift; shares compounds with FGF22 binding-1; Thermal shift assay, SYPRO orange, melting temperature shift; Tm shift (activity), % at 38 µM; 50 tested, under 10 active; AID 743017;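 active = compounds whose fitted dose curve of melting temperature shift rises past a set threshold within the tested doses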
SYPRO no-protein: compound-only SYPRO artifact for FGF22 binders. AC50, µM (doses to about 38 µM). compound-only SYPRO orange thermal shift counter-screen, no protein. shares compounds with FGF22 binding-1. hit rate 2% among 1,000;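 active = rising signal whose fitted curve reaches the 0.54 level within the top valid dose, showing a melting point, actives reach about 13 µM in these data; inactive = the rest, including activity in the opposite direction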; note: value is where the raw curve crosses a fixed level and not half-maximal
* hit, by the source's call; i = inactive; · = no result given; [ ] = dose if it differs, or a comment. Hits are enriched below; roughly 3.6% of the tested compounds scored in any of these assays.

SMILES	FID counter	ZTA DNA inh	FGF22 binding-1	HCV NS3 hel inh	NR3A LBD binder	EBNA-1 inh	FGF22 binding-2	SYPRO no-protein	others
C[C@@H]1CN([C@H](C)CO)C(=O)c2cccc(NC(=O)Nc3ccc4c(c3)OCO4)c2O[C@H]1CN(C)S(=O)(=O)c1cccs1	·	·	-0.2	·	·	·	·	·
O=C(CCc1c[nH]c2ccccc12)Nc1ccc(Nc2cccnc2)cc1	·	·	2.0*	·	·	·	-0.069	i
COc1cc(C)ccc1NC(=O)Cc1csc(NC(=O)Nc2ccccc2OC)n1	·	8.2	1.6*	·	4.4	-14.3	0.096	i
CC(C)NC(=O)Nc1ccc2c(c1)C(=O)N([C@H](C)CO)C[C@H](C)[C@H](CN(C)C(=O)Nc1cccc3ccccc13)O2	·	·	18.6*	·	·	·	0.147[42 µM]	i
COc1ccccc1-c1ccc([C@H]2[C@@H](CO)N(C(=O)NC(C)C)[C@H]2C#N)cc1	·	·	0.0	·	·	·	·	·
COc1ccc(NC(=O)N2C[C@@H](O)COC[C@@H]3O[C@@H](CC(=O)NCc4ccccc4OC)CC[C@H]32)cc1	·	·	-0.1	·	·	·	·	·
Cc1cc(Nc2ncc(Cl)cc2Cl)n(-c2ccccn2)n1	-1.0	·	·	-3.5	-1.5	·	·	·
COc1cccc(NC(=O)N2C[C@H](O)COC[C@@H]3O[C@@H](CC(=O)NC4CCC4)CC[C@H]32)c1	·	·	1.4*	·	·	·	-0.12	i
COc1ccc(/C=N/NC(=O)c2ccc(NS(=O)(=O)c3cccs3)cc2)cc1	·	14.2	1.7*	·	2.6	·	-0.093	i
C[C@H](CO)N1C[C@H](C)[C@H](CN(C)Cc2ccc(Oc3ccccc3)cc2)Oc2ccc(NC(=O)CCN3CCOCC3)cc2CC1=O	·	·	0.3	·	·	·	·	·
COc1ccc(NC(=O)CCCN2C(=O)CN(C)C2=O)c(OC)c1	·	-15.8	15.3*	·	-7.2	·	·	i
Cc1cccc(C(=O)Oc2ccc(/C=N/NC(=O)Cc3ccc([N+](=O)[O-])cc3)cc2)c1	-15.1	8.1	·	13.4	7.4	-2.5	·	·
COc1cccc(C#Cc2ccc([C@H]3[C@@H](CO)N4C(=O)CN(S(=O)(=O)c5ccccc5C)C[C@@H]34)cc2)c1	·	·	-0.3	·	·	·	·	·
CCCCNC(=O)C1c2cc(OC)c(OC)cc2C(=O)N(C)C1c1cccs1 (configuration not stated)	-10.1	5.7	3.6*	3.6	0.2	2.1	-0.059	i
C/C=C/c1ccc2c(c1)O[C@@H](CN(C)C(=O)Nc1cccc(F)c1)[C@@H](C)CN([C@@H](C)CO)S2(=O)=O	·	·	1.5*	·	·	·	-0.824[42 µM]	i
O=c1cc[nH]c2ccc(Cl)cc12	-0.3	1.3	72.0*	1.5	-2.1	4.8	0.179	i
O=C(c1cccc(NC2=NC3CS(=O)(=O)CC3S2)c1)N1CCN(c2ncccn2)CC1 (configuration not stated)	-9.5	8.9	12.0*	10.8	0.1	16.2	-0.247	i
COc1ccc([N+](=O)[O-])cc1/C=N/Nc1nn[nH]n1	11.2	-4.2	1.5*	-1.8	-3.0	4.7	-0.04	i
C/C(=N\NC(=O)c1ccc2c(c1)OCO2)c1ccc2c(c1)OCO2	-2.0	12.0	0.1	5.1	-0.1	-0.3	·	·
Cc1cc(NC(=O)Nc2ccc3c(ccn3C)c2)sn1	·	-0.8	2.8*	·	17.2*	-0.6	0.141	i	FGF22 TSA=0.0
CCCNC(=O)N1C[C@@H](O)COC[C@H]2O[C@@H](CC(=O)N3CCC(Cc4ccccc4)CC3)CC[C@@H]21	·	·	-0.1	·	·	·	·	·
Cc1cc(C(=O)Nc2cccc3ccccc23)n(-c2ccccc2)n1	-17.2	-3.8	3.2*	-22.3	-0.9	0.5	0.139	i
C[C@H]1CN([C@@H](C)CO)C(=O)c2cc(NS(=O)(=O)c3ccc(F)cc3)ccc2O[C@H]1CN(C)Cc1ccccc1	·	·	-0.2	·	·	·	·	·
CC1(C(=O)NS(=O)(=O)c2ccc(Cl)cc2)CCN1C(=O)Cc1ccc(Cl)cc1Cl (configuration not stated)	·	·	1.5*	·	·	·	0.157	i
Cc1noc(C)c1S(=O)(=O)Nc1ccc2c(c1)CC(=O)N([C@@H](C)CO)C[C@@H](C)[C@@H](CN(C)C)O2	·	·	0.1	·	·	·	·	·
SMILES	FID counter	ZTA DNA inh	FGF22 binding-1	HCV NS3 hel inh	NR3A LBD binder	EBNA-1 inh	FGF22 binding-2	SYPRO no-protein	others
O=C(C[C@@H]1C[C@H]2c3cc(NC(=O)NC4CCCC4)ccc3O[C@H]2[C@H](CO)O1)NCc1ccc2c(c1)OCO2	·	·	-0.1	·	·	·	·	·
CCC(C)NC(=O)C1CCCN1S(=O)(=O)c1ccc(Cl)cc1 (configuration not stated)	-2.4	4.3	-0.2	11.6	0.3	4.9	·	·
COC(=O)/C(C#N)=C1/C=Cc2ccccc2N1C	-2.2	-14.1	·	-3.7	-1.2	-0.8	·	·
COc1ccccc1CNCC(=O)Nc1cc(S(=O)(=O)N2CCCCC2)ccc1C	·	·	0.0	·	0.7	·	·	·
Nc1nonc1N/N=C\c1ccccc1	-0.7	-12.8	2.0*	6.8	17.5*	-6.4	0.596	i
CC(C)C#Cc1ccc([C@H]2[C@@H](CO)N3C(=O)CN(C(=O)C4CCCCC4)C[C@H]23)cc1	·	·	1.0	·	·	·	·	·
CCN(c1ccccc1)S(=O)(=O)c1ccc(C(=O)N(CCCN(C)C)c2nc3cc4c(cc3s2)OCO4)cc1	29.9	8.7	-0.1	-41.6	-3.2	8.9	·	·
COc1ccc(/C(O)=C/C(=O)C(=O)NNC(=O)c2ccccc2)cc1	-23.2	5.2	28.9*	16.2	-3.0	-15.4	0.091	i
O=C(c1cccc(F)c1)N1C[C@H]2[C@@H](c3ccccc31)[C@@H](CO)N2C(=O)c1ccccn1	·	·	3.3*	·	·	·	-0.048[42 µM]	i
COc1cc(C2C(C#N)=C(N)Oc3n[nH]c(-c4cccnc4)c32)cc(Br)c1O (configuration not stated)	10.8	4.9	1.8*	-5.5	-2.8	-11.9	0.276	i
O=C(Nc1ccccc1)Nc1ccc2nnsc2c1	5.1	0.9	2.1*	-4.3	42.2*	-0.9	0.273	i
CCOC(=O)c1c(NC(=O)c2ccc(C)cc2)sc2c1CC(C)(C)NC2(C)C	3.5	-5.0	·	-60.6	·	-7.0	·	·
COc1ccc(NC(=O)N(C)C[C@H]2Oc3ccc(NS(=O)(=O)c4cn(C)cn4)cc3C(=O)N([C@@H](C)CO)C[C@@H]2C)cc1	·	·	-0.1	·	·	·	·	·
COc1ccc(S(=O)(=O)N(C)CC(=O)NCCC2=CCCCC2)cc1	-22.8	5.8	·	4.2	-2.2	6.5	·	·
COc1ccc(CN(C)C[C@@H]2Oc3ccc(NC(=O)NC(C)C)cc3C(=O)N([C@H](C)CO)C[C@@H]2C)cc1	·	·	73.0*	·	·	·	-0.025[42 µM]	i
